Experimental data published in ChEMBL document CHEMBL3045304, “Sesquiterpene lactones with potential use as natural herbicide models. 2. guaianolides” (2000).
Calls of active or inactive are those of the source. The calls are words filed in the database; no cut-off is given here.

Key:
[1] = test system: Allium cepa; assay: Inhibition of germination of Allium cepa cv. Valenciana (onion) at 0.1 mM or 1 mM after 5 days relative to untreated control; type: functional
[2] = test system: Triticum aestivum; assay: Inhibition of root length of Triticum aestivum cv. Cortex (wheat) at 0.1 mM or 1 mM after 5 days relative to untreated control; type: functional
Outline: (§1)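 Wheat: 10 seeds per dish on filter paper with 5 mL test solution, 5 days in the dark at 25 °C, 10 replicates per concentration. Stock test solutions were 10^-3 or 10^-4 M in 10 mM MES, with lower levels made by dilution, all at pH 6.0. Parallel controls were run. Output is % difference from control.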

[3] = test system: Triticum aestivum; assay: Inhibition of hypocotyl length of Triticum aestivum cv. Cortex (wheat) at 0.1 mM or 1 mM after 5 days relative to untreated control; type: functional; outline: as §1
[4] = test system: Triticum aestivum; assay: Inhibition of germination of Triticum aestivum cv. Cortex (wheat) at 0.1 mM or 1 mM after 5 days relative to untreated control; type: functional; outline: as §1
[5] = test system: Solanum lycopersicum; assay: Inhibition of hypocotyl length of Solanum lycopersicum cv. Tres Cantos (tomato) at 0.1 mM or 1 mM after 5 days relative to untreated control; type: functional
Outline: (§2)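 Lettuce and tomato seeds, 25 per dish on filter paper, received 5 mL test solution. Incubation was 5 days in the dark at 25 °C, with four replicates per concentration. Solutions were made at 10^-3 or 10^-4 M in 10 mM MES, diluted serially, and adjusted to pH 6.0. Parallel controls were run. Results are % difference from control.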

[6] = test system: Solanum lycopersicum; assay: Inhibition of root length of Solanum lycopersicum cv. Tres Cantos (tomato) at 0.1 mM or 1 mM after 5 days relative to untreated control; type: functional; outline: as §2
[7] = test system: Allium cepa; assay: Inhibition of root length of Allium cepa cv. Valenciana (onion) at 0.1 mM or 1 mM after 5 days relative to untreated control; type: functional
[8] = test system: Allium cepa; assay: Inhibition of hypocotyl length of Allium cepa cv. Valenciana (onion) at 0.1 mM or 1 mM after 5 days relative to untreated control; type: functional
[9] = test system: Allium cepa; assay: Stimulation of hypocotyl length of Allium cepa cv. Valenciana (onion) at 0.1 mM or 1 mM after 5 days relative to untreated control; type: functional
[10] = test system: Allium cepa; assay: Stimulation of root length of Allium cepa cv. Valenciana (onion) at 0.1 mM or 1 mM after 5 days relative to untreated control; type: functional
[11] = test system: Triticum aestivum; assay: Stimulation of hypocotyl length of Triticum aestivum cv. Cortex (wheat) at 0.1 mM or 1 mM after 5 days relative to untreated control; type: functional; outline: as §1
[12] = test system: Triticum aestivum; assay: Stimulation of root length of Triticum aestivum cv. Cortex (wheat) at 0.1 mM or 1 mM after 5 days relative to untreated control; type: functional; outline: as §1
[13] = test system: Solanum lycopersicum; assay: Inhibition of germination of Solanum lycopersicum cv. Tres Cantos (tomato) at 0.1 mM or 1 mM after 5 days relative to untreated control; type: functional; outline: as §2
[14] = test system: Lepidium sativum; assay: Inhibition of germination of Lepidium sativum at 0.1 mM or 1 mM after 5 days relative to untreated control; type: functional
[15] = test system: Lactuca sativa; assay: Inhibition of hypocotyl length of Lactuca sativa cv. Roman (lettuce) at 0.1 mM or 1 mM after 5 days relative to untreated control; type: functional; outline: as §2
[16] = test system: Lactuca sativa; assay: Inhibition of root length of Lactuca sativa cv. Roman (lettuce) at 0.1 mM or 1 mM after 5 days relative to untreated control; type: functional; outline: as §2
[17] = test system: Lactuca sativa; assay: Inhibition of germination of Lactuca sativa cv. Roman (lettuce) at 0.1 mM or 1 mM after 5 days relative to untreated control; type: functional; outline: as §2
[18] = test system: Triticum aestivum; assay: Stimulation of germination of Triticum aestivum cv. Cortex (wheat) at 0.1 mM or 1 mM after 5 days relative to untreated control; type: functional; outline: as §1
[19] = test system: Solanum lycopersicum; assay: Stimulation of hypocotyl length of Solanum lycopersicum cv. Tres Cantos (tomato) at 0.1 mM or 1 mM after 5 days relative to untreated control; type: functional; outline: as §2
[20] = test system: Solanum lycopersicum; assay: Stimulation of root length of Solanum lycopersicum cv. Tres Cantos (tomato) at 0.1 mM or 1 mM after 5 days relative to untreated control; type: functional; outline: as §2
[21] = test system: Solanum lycopersicum; assay: Stimulation of germination of Solanum lycopersicum cv. Tres Cantos (tomato) at 0.1 mM or 1 mM after 5 days relative to untreated control; type: functional; outline: as §2
[22] = test system: Lepidium sativum; assay: Stimulation of hypocotyl length of Lepidium sativum at 0.1 mM or 1 mM after 5 days relative to untreated control; type: functional
[23] = test system: Lepidium sativum; assay: Stimulation of root length of Lepidium sativum at 0.1 mM or 1 mM after 5 days relative to untreated control; type: functional
[24] = test system: Lactuca sativa; assay: Stimulation of root length of Lactuca sativa cv. Roman (lettuce) at 0.1 mM or 1 mM after 5 days relative to untreated control; type: functional; outline: as §2
[25] = test system: Lactuca sativa; assay: Stimulation of hypocotyl length of Lactuca sativa cv. Roman (lettuce) at 0.1 mM or 1 mM after 5 days relative to untreated control; type: functional; outline: as §2
[26] = test system: Lactuca sativa; assay: Stimulation of germination of Lactuca sativa cv. Roman (lettuce) at 0.1 mM or 1 mM after 5 days relative to untreated control; type: functional; outline: as §2
[27] = test system: Lepidium sativum; assay: Inhibition of root length of Lepidium sativum at 0.1 mM or 1 mM after 4 days relative to untreated control
[28] = test system: Lepidium sativum; assay: Inhibition of germination of Lepidium sativum at 0.1 mM or 1 mM after 4 days relative to untreated control; design: scale not given: the % may be the effect or the level left
[29] = test system: Lepidium sativum; assay: Inhibition of hypocotyl length of Lepidium sativum at 0.1 mM or 1 mM after 4 days relative to untreated control
[30] = test system: Allium cepa; assay: Stimulation of germination of Allium cepa cv. Valenciana (onion) at 0.1 mM or 1 mM after 7 days relative to untreated control
[31] = test system: Allium cepa; assay: Stimulation of germination of Allium cepa cv. Valenciana (onion) at 0.1 mM or 1 mM after 5 days relative to untreated control; type: functional

Structure (SMILES) | inhibition (INH) [2] [%] | inhibition (INH) [3] [%] | inhibition (INH) [5] [%] | inhibition (INH) [6] [%] | inhibition (INH) [7] [%] | inhibition (INH) [8] [%] | Activity [9] [%] | Activity [10] [%] | Activity [11] [%] | Activity [12] [%] | inhibition (INH) [14] [%] | inhibition (INH) [17] [%] | Activity [18] | Activity [19] [%] | Activity [20] [%] | Activity [21] | Activity [22] [%] | Activity [23] [%] | Activity [24] | Activity [25] | also measured
C=C1[C@@H]2[C@H]3OC(=O)C(=C)[C@@H]3CCC(=C)[C@@H]2C[C@H]1O [ISOZALUZANIN C] | >40 | 20 | >40 | >40 | >40 | >40 | >40 | >40 | 20 | >40 | >40 | <20 | 20% | >40 | >40 | 20% | >40 | >40 | inactive | <20% | inhibition [1]: inactive; inhibition (INH) [4]: 20%; inhibition (INH) [13]: 20%; inhibition (INH) [15]: <20%; inhibition [16]: inactive; Activity [26]: <20%; inhibition (INH) [27]: >40%; Activity [28]: >40%; inhibition (INH) [29]: >40%; Activity [30]: inactive
C=C1CC[C@H]2C(=C)CC[C@@H]3[C@H](OC(=O)[C@H]3CO)[C@@H]12 | 20 | 20 | >40 | >40 | >40 | >40 | >40 | >40 | 20 | 20 | <20 | <20 | <=20% | >40 | >40 | inactive | >40 | >40 | 20% | inactive | inhibition [1]: inactive; inhibition (INH) [4]: <=20%; inhibition [13]: inactive; inhibition [15]: inactive; inhibition (INH) [16]: 20%; Activity [26]: <20%; inhibition (INH) [27]: >40%; Activity [28]: <20%; inhibition (INH) [29]: >40%; Activity [30]: inactive
C=C1C(=O)C[C@H]2C(=C)CC[C@H]3C(=C)C(=O)O[C@@H]3[C@@H]12 [DEHYDROZALUZANIN C] | >40 | >40 | >40 | >40 | >40 | >40 | >40 | >40 | >40 | >40 | >40 | >40 | >40% | >40 | >40 | >40% | >40 | >40 | >40% | >40% | inhibition (INH) [1]: >40%; inhibition (INH) [4]: >40%; Activity [31]: >40%; inhibition (INH) [13]: >40%; inhibition (INH) [15]: >40%; inhibition (INH) [16]: >40%; Activity [26]: >40%; inhibition (INH) [27]: >40%; Activity [28]: >40%; inhibition (INH) [29]: >40%
C=C1C(=O)O[C@H]2[C@H]1CCC(=C)[C@@H]1C[C@@H](O)C(=C)[C@@]12O [5ALPHA-HYDROXYISOZALUZANIN C] | >40 | 20 | >40 | >40 | >40 | >40 | >40 | >40 | 20 | >40 | >40 | 20 | inactive | >40 | >40 | inactive | >40 | >40 | <20% | 20% | inhibition [1]: inactive; inhibition [4]: inactive; Activity [31]: inactive; inhibition [13]: inactive; inhibition (INH) [15]: 20%; inhibition (INH) [16]: <20%; Activity [26]: 20%; inhibition (INH) [27]: >40%; Activity [28]: >40%; inhibition (INH) [29]: >40%
